Test results published in ChEMBL document CHEMBL1122328, “Hypolipidemic activity of phthalimide derivatives. 2. N-phenylphthalimide and derivatives” (1983).

Tests used:
Type in all cases: functional
Mus musculus [1] = assay: Effect on Serum cholesterol levels on CF1 male mice at a dose of 25 (mg/kg)/day after 9 days
In short: (§1)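 CF1 male mice (~25 g), drug suspended in 1% carboxymethylcellulose in water, given ip daily for 16 days; n = 6; vehicle control. Tail-vein blood on days 9 and 16, serum cholesterol by modified Liebermann–Burchard reaction; day-14 serum triglyceride by commercial kit; expressed as % control.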

Mus musculus [2] = assay: In vitro effect on CF1 male mouse on Ac-CoA synthetase after 16 days at a dose of 10 (mg/kg)/day; details: in the assay text read “In vivo” for “In vitro”
In short: (§2)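 In vivo enzyme study. CF₁ male mice were dosed ip for 16 days in 1% CMC, and liver was homogenised to 10% in 0.25 M sucrose with 0.001 M EDTA. Enzymes assayed: acetyl-CoA synthetase as hydroxamate at 540 nm after 30 min at 37 °C; HMG CoA reductase with [1-¹⁴C]acetate in 9000g supernatant for 60 min at 37 °C; fatty acid synthetase with [2-¹⁴C]malonyl-CoA; acyltransferase with [³H]glycerol 3-phosphate and microsomes for 10 min; phosphatidate phosphohydrolase as released phosphate at 820 nm after 30 min. N = 6; reported as % control.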

Mus musculus [3] = assay: In vitro effect on CF1 male mouse on phosphatidate phosphohydrolase after 16 days at a dose of 10 (mg/kg)/day; in short: as §2
Rattus norvegicus [4] = assay: Effect on very low density cholesterol Holtzman rats after 14 days administration
In short: (§3)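 Holtzman male rats (~400 g) received drug at 20 (mg/kg)/day for 14 days. On day 14, blood was collected from the abdominal aorta and serum was separated by centrifugation at 3500 rpm. Lipid content of the lipoprotein fractions was then determined.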

Rattus norvegicus [5] = assay: Effect on cholesterol chylomicrons Holtzman rats after 14 days administration
In short: (§4)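 Holtzman male rats (~400 g) given drug at 20 (mg/kg)/day for 14 days; on day 14 blood taken from the abdominal aorta and serum separated by centrifugation at 3500 rpm; lipid and protein content of the lipoprotein fractions measured.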

Mus musculus [6] = assay: In vitro effect on CF1 male mouse onAc-CoA carboxylase after 16 days at a dose of 60 (mg/kg)/day
In short: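 Mice (CF1 males) given agent ip daily for 16 days in 1% carboxymethylcellulose; liver 10% homogenate in 0.25 M sucrose + 0.001 M EDTA. Acetyl-CoA carboxylase first polymerized 30 min at 37 °C, then incubated 30 min at 37 °C with sodium [14C]bicarbonate (41.0 mCi/mmol); incorporated label counted. Activity as % of vehicle control; N = 6.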

Mus musculus [7] = organism: Mus musculus; assay: In vitro effect on CF1 male mouse on HMGCoA reductase
Rattus norvegicus [8] = assay: Effect on low density neutral lipids Holtzman rats after 14 days administration; in short: as §4
Mus musculus [9] = assay: Effect on Serum triglceride levels on CF1 male mice at a dose of 50 (mg/kg)/day after 14 days; in short: as §1
Mus musculus [10] = assay: Effect on cholesterol from CF1 male mice after 16 days at a dose of 10 (mg/kg/day)
In short: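 CF1 male mice dosed ip for 16 days at 10–60 (mg/kg)/day; liver taken and 10% homogenate made in 0.25 M sucrose + 0.001 M EDTA; aliquot extracted by Folch and Bligh–Dyer methods, mg lipid weighed, cholesterol measured by Liebermann–Burchard method; n = 6; % of 1% CMC control.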

Rattus norvegicus [11] = assay: Effect on very low density Protein Holtzman rats after 14 days administration; in short: as §3
Mus musculus [12] = organism: Mus musculus; assay: In vitro effect on CF1 male mouse on Cholesterol side- chain oxidation
In short: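 In vitro test on 10% CF₁ male mouse liver homogenate (0.25 M sucrose, 0.001 M EDTA) with 2.5 μmol test drug. Assays: acetyl-CoA synthetase and citrate lyase as hydroxamate at 540 nm, 30 min, 37 °C; citrate exchange from [¹⁴C]citrate-loaded mitochondria after 10 min with drug; side-chain oxidation by ¹⁴CO₂ from [26-¹⁴C]cholesterol, 18 h, 37 °C; acetyl-CoA carboxylase by [¹⁴C]bicarbonate fixation after 30 min polymerization then 30 min at 37 °C.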

Mus musculus [13] = assay: Effect on neutral lipids from CF1 male mice after 16 days at a dose of 20 (mg/kg/day)
In short: (§5)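 Dosing was ip in CF₁ male mice (~25 g) for 16 days, with compound suspended in 1% carboxymethylcellulose. Liver was then taken and homogenised to 10% in 0.25 M sucrose with 0.001 M EDTA. Lipid was extracted from a 2 mL aliquot by the Folch and Bligh–Dyer methods and total mg of lipid was weighed. Cholesterol (Liebermann–Burchard), triglycerides (kit), neutral lipids and phospholipids were then measured; N = 6; reported as % of vehicle control.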

Rattus norvegicus [14] = assay: Effect on Chylomicrons of Protein Holtzman rats after 14 days administration; in short: as §4
Mus musculus [15] = assay: Effect on neutral lipids from CF1 male mice after 16 days at a dose of 40 (mg/kg/day); in short: as §5

In the case of CC(=O)c1ccccc1N1C(=O)c2ccccc2C1=O, the Control (Mus musculus [1]) is reported as 74%, the Control (Mus musculus [2]) is reported as 53% and the Control (Mus musculus [3]) is reported as 85%. It also gave a Control (Rattus norvegicus [4]) of 85%, a Control (Rattus norvegicus [5]) of 64% and a Control (Mus musculus [6]) of 57%. The Control (Mus musculus [7]) was 91%, the Control (Rattus norvegicus [8]) was 49% and the Control (Mus musculus [9]) was 53%. It also gave a Control (Mus musculus [10]) of 73%, a Control (Rattus norvegicus [11]) of 66% and a Control (Mus musculus [12]) of 27%. The Control (Mus musculus [13]) was 65%, the Control (Rattus norvegicus [14]) was 91% and the Control (Mus musculus [15]) was 62%.
